Source: ChEMBL document CHEMBL5705905, “Pharmacological targeting of kinases MST1 and MST2 augments tissue repair and regeneration” (Sci Transl Med, 2016)
The source made the active and inactive calls. No cut-off for these calls is given here.

How the values were obtained:
[1] = target: T1, Serine/threonine-protein kinase 4 (Homo sapiens, UniProt Q13043); assay: Inhibition of Flag-tagged full-length MST1 (unknown origin) transfected in HEK293T cells assessed as MOB1a phosphorylation level incubated for 3 hrs by immunoblot analysis
T1 sequence (Q13043 whole entry): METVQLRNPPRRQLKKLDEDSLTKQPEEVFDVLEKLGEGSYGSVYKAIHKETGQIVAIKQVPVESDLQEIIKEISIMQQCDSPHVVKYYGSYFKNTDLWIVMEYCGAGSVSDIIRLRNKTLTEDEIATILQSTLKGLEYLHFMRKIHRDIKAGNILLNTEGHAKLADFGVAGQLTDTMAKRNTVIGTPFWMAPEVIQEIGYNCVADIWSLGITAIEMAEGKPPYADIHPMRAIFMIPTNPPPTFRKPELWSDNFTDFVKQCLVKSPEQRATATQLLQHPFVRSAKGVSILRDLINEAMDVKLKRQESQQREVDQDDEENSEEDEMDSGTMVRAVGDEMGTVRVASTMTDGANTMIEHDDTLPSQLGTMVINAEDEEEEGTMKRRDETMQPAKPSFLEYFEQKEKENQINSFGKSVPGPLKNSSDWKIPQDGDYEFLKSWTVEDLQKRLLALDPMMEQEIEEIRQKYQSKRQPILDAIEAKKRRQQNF

[2] = target: Ankyrin repeat and protein kinase domain-containing protein 1 (Homo sapiens) (UniProt Q8NFD2); assay: Inhibition of ANKK1 (unknown origin) assessed as remaining activity at 1 uM by Kinome scan method relative to control
Outline: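 Active-site-dependent competition-binding (KINOMEscan) panel of 468 kinases, test compound at 1 μM (from a 10 mM DMSO stock). Read-out is ctrl% = (test signal − positive control signal)/(negative control signal − positive control signal) × 100. DMSO is the negative control (100%) and a control compound is the positive control (0%). Lower ctrl% means tighter binding.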

[3] = target: Calcium/calmodulin-dependent protein kinase type 1D (Homo sapiens) (UniProt Q8IU85); assay: Inhibition of CAMK1D (unknown origin) assessed as remaining activity at 1 uM by Kinome scan method relative to control
Chain of Calcium/calmodulin-dependent protein kinase type 1D (Homo sapiens) (Q8IU85 whole entry, looked up): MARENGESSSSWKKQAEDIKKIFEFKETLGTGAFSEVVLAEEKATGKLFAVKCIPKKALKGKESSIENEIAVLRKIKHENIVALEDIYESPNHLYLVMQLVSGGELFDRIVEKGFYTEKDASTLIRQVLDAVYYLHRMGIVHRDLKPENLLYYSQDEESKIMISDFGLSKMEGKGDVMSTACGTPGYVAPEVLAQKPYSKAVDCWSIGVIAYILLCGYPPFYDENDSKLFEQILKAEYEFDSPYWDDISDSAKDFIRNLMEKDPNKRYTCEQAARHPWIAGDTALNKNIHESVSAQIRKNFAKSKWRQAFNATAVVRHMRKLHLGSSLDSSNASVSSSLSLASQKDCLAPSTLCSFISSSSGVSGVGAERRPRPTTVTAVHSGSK
Outline: (§1)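 Active-site-dependent competition-binding profiling (KINOMEscan) at 1 μM against a 468-kinase panel; compound supplied from a 10 mM DMSO stock. Read-out is ctrl% = (test signal − positive control signal)/(negative control signal − positive control signal) × 100. DMSO is the negative control (100%) and a control compound the positive control (0%). Lower ctrl% means tighter binding.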

[4] = target: Dual specificity protein kinase CLK4 (Homo sapiens) (UniProt Q9HAZ1); assay: Inhibition of CLK4 (unknown origin) assessed as remaining activity at 1 uM by Kinome scan method relative to control; outline: as §1
Chain of Dual specificity protein kinase CLK4 (Homo sapiens) (Q9HAZ1 whole entry, looked up): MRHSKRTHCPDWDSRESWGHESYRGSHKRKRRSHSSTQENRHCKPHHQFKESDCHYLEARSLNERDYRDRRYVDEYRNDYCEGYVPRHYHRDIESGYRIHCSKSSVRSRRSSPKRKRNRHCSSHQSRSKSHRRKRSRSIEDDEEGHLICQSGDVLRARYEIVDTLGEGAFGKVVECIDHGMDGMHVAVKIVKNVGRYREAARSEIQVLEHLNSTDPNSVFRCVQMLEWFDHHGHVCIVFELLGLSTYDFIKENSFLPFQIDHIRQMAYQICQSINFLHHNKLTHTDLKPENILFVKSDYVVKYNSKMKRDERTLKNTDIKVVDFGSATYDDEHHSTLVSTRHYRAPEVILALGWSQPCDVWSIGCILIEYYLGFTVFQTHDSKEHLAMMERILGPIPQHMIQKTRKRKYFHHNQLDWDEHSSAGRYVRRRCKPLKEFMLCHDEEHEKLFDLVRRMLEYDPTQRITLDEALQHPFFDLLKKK

[5] = target: Mitogen-activated protein kinase kinase kinase 12 (Homo sapiens) (UniProt Q12852); assay: Inhibition of DLK (unknown origin) assessed as remaining activity at 1 uM by Kinome scan method relative to control
Chain of Mitogen-activated protein kinase kinase kinase 12 (Homo sapiens) (Q12852 whole entry): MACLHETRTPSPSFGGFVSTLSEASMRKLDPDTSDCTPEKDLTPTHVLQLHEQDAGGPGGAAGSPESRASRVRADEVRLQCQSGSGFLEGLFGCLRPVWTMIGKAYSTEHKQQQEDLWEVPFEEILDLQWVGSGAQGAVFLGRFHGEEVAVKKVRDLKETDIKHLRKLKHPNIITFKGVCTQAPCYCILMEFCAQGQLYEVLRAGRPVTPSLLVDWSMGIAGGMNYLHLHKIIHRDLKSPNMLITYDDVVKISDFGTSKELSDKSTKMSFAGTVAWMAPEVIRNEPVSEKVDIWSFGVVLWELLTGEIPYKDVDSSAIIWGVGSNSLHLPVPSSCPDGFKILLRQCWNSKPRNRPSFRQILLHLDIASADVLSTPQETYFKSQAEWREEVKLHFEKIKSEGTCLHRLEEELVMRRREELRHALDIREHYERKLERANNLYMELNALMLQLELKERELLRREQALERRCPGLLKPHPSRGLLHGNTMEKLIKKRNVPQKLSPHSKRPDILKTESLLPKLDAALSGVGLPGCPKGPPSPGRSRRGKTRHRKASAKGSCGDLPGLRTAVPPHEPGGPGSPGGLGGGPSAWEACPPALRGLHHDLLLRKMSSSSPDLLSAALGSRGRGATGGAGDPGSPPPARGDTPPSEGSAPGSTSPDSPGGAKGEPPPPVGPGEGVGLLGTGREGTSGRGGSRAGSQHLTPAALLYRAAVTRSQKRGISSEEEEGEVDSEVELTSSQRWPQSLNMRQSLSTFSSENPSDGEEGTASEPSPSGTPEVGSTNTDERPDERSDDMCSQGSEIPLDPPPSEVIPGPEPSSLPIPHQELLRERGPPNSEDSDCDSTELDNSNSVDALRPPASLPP

[6] = tested on: Receptor-type tyrosine-protein kinase FLT3 (Homo sapiens), P36888 [D835H]; assay: Inhibition of FLT3 D835H mutant (unknown origin) assessed as remaining activity at 1 uM by Kinome scan method relative to control
[7] = target: Receptor-type tyrosine-protein kinase FLT3 (Homo sapiens) (UniProt P36888); assay: Inhibition of FLT3-autoinnibited (unknown origin) assessed as remaining activity at 1 uM by Kinome scan method relative to control
[8] = target: Tyrosine-protein kinase Fyn (Homo sapiens) (UniProt P06241); assay: Inhibition of FYN (unknown origin) assessed as remaining activity at 1 uM by Kinome scan method relative to control
Chain of Tyrosine-protein kinase Fyn (Homo sapiens) (P06241 2-537 limits assumed): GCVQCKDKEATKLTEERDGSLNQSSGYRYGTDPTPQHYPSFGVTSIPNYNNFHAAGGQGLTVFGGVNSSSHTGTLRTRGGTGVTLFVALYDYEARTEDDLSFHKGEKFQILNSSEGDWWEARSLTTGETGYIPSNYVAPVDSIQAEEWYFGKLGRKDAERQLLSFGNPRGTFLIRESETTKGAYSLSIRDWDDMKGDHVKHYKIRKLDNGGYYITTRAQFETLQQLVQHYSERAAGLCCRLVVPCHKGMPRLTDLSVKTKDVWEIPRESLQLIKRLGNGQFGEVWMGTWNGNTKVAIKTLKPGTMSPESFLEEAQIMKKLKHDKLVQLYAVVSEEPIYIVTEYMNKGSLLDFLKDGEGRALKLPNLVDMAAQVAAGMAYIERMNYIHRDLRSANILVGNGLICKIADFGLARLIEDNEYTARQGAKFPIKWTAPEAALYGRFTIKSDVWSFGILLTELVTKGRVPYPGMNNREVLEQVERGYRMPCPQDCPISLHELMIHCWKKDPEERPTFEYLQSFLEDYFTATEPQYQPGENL

[9] = target: Serine/threonine-protein kinase pim-1 (Homo sapiens) (UniProt P11309); assay: Inhibition of PIM1 (unknown origin) assessed as remaining activity at 1 uM by Kinome scan method relative to control
Chain of Serine/threonine-protein kinase pim-1 (Homo sapiens) (P11309 whole entry, looked up): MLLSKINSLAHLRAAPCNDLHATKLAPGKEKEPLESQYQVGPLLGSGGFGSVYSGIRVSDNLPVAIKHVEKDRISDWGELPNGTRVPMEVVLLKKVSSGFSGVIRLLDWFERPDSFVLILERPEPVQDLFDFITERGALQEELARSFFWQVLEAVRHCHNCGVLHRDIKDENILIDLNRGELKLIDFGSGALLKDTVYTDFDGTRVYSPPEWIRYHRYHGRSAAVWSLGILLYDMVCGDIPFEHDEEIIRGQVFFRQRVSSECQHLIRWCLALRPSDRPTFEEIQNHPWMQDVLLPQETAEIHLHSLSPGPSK

[10] = target: Proto-oncogene tyrosine-protein kinase receptor Ret (Homo sapiens) (UniProt P07949); assay: Inhibition of RET (unknown origin) assessed as remaining activity at 1 uM by Kinome scan method relative to control
[11] = tested on: Proto-oncogene tyrosine-protein kinase receptor Ret (Homo sapiens), P07949 [V804L]; assay: Inhibition of RET V804L (unknown origin) assessed as remaining activity at 1 uM by Kinome scan method relative to control
[12] = target: Proto-oncogene tyrosine-protein kinase ROS (Homo sapiens) (UniProt P08922); assay: Inhibition of ROS1 (unknown origin) assessed as remaining activity at 1 uM by Kinome scan method relative to control
[13] = target: Ribosomal protein S6 kinase alpha-6 (Homo sapiens) (UniProt Q9UK32); assay: Inhibition of N-terminal kinase domain RSK4 (unknown origin) assessed as remaining activity at 1 uM by Kinome scan method relative to control
Chain of Ribosomal protein S6 kinase alpha-6 (Homo sapiens) (Q9UK32 whole entry, the tested form may be a part): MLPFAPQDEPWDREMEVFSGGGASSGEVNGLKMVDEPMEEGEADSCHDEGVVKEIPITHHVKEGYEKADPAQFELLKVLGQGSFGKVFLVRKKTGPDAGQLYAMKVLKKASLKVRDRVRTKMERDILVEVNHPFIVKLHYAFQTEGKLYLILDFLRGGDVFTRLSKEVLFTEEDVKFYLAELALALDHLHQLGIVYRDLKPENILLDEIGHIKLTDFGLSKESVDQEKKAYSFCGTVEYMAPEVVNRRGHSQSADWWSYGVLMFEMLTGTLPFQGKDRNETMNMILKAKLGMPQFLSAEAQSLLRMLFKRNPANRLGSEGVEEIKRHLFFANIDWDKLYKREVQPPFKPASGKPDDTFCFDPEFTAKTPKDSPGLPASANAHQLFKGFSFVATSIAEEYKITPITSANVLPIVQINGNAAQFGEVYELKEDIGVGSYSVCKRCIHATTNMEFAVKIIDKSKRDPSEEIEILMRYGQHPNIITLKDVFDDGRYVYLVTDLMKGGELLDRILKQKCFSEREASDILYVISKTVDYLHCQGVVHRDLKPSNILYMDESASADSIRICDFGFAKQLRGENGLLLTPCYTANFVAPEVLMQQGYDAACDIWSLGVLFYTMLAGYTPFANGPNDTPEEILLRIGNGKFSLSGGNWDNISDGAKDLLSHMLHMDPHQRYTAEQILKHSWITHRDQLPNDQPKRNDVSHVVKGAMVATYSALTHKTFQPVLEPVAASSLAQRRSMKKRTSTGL

[14] = target: STE20-like serine/threonine-protein kinase (Homo sapiens) (UniProt Q9H2G2); assay: Inhibition of SLK (unknown origin) assessed as remaining activity at 1 uM by Kinome scan method relative to control
[15] = target: Tyrosine-protein kinase receptor Tie-1 (Homo sapiens) (UniProt P35590); assay: Inhibition of TIE1 (unknown origin) assessed as remaining activity at 1 uM by Kinome scan method relative to control
Chain of Tyrosine-protein kinase receptor Tie-1 (Homo sapiens) (P35590 whole entry): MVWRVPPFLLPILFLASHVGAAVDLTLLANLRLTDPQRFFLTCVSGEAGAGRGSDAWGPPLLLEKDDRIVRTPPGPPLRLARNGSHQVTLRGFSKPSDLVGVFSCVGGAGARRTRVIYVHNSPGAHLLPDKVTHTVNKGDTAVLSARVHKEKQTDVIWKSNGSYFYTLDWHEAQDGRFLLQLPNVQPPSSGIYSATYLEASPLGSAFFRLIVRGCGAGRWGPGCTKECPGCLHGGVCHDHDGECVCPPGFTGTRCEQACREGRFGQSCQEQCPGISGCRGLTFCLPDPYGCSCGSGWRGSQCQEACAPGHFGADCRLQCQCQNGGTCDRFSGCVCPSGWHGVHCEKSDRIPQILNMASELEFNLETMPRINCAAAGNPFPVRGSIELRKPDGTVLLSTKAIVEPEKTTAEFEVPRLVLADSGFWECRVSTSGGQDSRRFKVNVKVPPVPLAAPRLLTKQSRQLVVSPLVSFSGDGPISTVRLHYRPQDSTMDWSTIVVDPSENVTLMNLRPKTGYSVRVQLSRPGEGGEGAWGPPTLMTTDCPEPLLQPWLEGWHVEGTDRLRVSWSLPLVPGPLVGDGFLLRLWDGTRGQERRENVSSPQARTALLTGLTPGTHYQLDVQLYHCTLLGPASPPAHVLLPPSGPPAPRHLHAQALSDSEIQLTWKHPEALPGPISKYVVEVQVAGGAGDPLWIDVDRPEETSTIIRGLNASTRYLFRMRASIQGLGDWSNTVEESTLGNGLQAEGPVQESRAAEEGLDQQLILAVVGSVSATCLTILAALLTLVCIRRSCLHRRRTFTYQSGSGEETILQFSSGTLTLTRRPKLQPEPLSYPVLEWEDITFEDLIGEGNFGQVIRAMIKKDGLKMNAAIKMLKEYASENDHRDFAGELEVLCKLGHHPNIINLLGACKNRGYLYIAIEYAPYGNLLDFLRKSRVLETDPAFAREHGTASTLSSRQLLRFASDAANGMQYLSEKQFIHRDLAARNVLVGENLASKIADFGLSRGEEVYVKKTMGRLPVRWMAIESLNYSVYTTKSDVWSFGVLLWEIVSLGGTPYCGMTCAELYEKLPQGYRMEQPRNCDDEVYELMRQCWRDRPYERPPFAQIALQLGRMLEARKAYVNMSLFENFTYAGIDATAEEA

[16] = target: NT-3 growth factor receptor (Homo sapiens) (UniProt Q16288); assay: Inhibition of TRKC (unknown origin) assessed as remaining activity at 1 uM by Kinome scan method relative to control
[17] = target: Serine/threonine-protein kinase ULK2 (Homo sapiens) (UniProt Q8IYT8); assay: Inhibition of ULK2 (unknown origin) assessed as remaining activity at 1 uM by Kinome scan method relative to control
[18] = target: Serine/threonine-protein kinase VRK2 (Homo sapiens) (UniProt Q86Y07); assay: Inhibition of VRK2 (unknown origin) assessed as remaining activity at 1 uM by Kinome scan method relative to control
[19] = target: Serine/threonine-protein kinase WNK4 (Homo sapiens) (UniProt Q96J92); assay: Inhibition of WNK4 (unknown origin) assessed as remaining activity at 1 uM by Kinome scan method relative to control
[20] = target: Phosphatidylinositol 5-phosphate 4-kinase type-2 gamma (Homo sapiens, UniProt Q8TBX8); assay: Binding affinity to PIP5K2C (unknown origin) assessed as dissociation constant
Chain of Phosphatidylinositol 5-phosphate 4-kinase type-2 gamma (Q8TBX8 whole entry): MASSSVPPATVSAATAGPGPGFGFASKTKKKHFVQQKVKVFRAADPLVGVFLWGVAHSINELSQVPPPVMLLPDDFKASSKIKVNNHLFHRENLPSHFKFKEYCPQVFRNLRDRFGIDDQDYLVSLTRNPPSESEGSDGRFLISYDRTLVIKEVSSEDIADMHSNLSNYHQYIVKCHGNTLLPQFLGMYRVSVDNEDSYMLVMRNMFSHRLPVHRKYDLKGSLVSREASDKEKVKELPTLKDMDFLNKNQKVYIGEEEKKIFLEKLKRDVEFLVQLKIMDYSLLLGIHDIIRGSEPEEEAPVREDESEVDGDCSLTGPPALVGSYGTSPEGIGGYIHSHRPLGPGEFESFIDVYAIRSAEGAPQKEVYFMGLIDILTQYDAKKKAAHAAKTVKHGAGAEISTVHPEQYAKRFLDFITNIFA

[21] = tested on: HepG2; assay: Induction of apoptosis in human HepG2 cells assessed as early apoptosis cells at 3 uM by annexinV staining (Rvb =4.16 %); assay type: functional
[22] = Inhibition of recombinant His-tagged full-length MST1 Y101F mutant (unknown origin) expressing in Escherichia coli assessed as MOB1 phosphorylation level incubated for 15 min by immunoblot analysis; set-up: species or system Homo sapiens
[23] = Cmax in male Sprague-Dawley rat at 10 mg/kg, po measured for 24 hrs by LC-MS/MS analysis; assay type: ADME, organism-based; details: in vivo
Outline: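 Sprague-Dawley rats, single intravenous or oral dose. Parameters (half-life, AUC, bioavailability) reported in a supplementary table.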

[24] = tested on: Mus musculus; assay: Protection against APAP induced liver injury in mouse assessed as continual expansion of centrilobular necrotic lesions at 1 mg/kg, ip administered at 1.5 hrs by TUNEL staining; assay type: functional, organism-based

CN1C(=O)c2sccc2N(C)c2nc(Nc3ccc(S(N)(=O)=O)cc3)ncc21
IC50 [1]: 71.1 nM
Activity [2]: 41%
Activity [3]: 100%
Activity [4]: 100%
Activity [5]: 85%
Activity [6]: 67%
Activity [7]: 100%
Activity [8]: 100%
Activity [9]: 100%
Activity [10]: 100%
Activity [11]: 78%
Activity [12]: 100%
Activity [13]: 66%
Activity [14]: 100%
Activity [15]: 100%
Activity [16]: 55%
Activity [17]: 4.8%
Activity [18]: 85%
Activity [19]: 95%
Kd [20]: 34 nM
Activity [21]: 4.04%
IC50 [22]: 355 nM
Cmax [23]: 118 ng/mL
Activity [24]: Active
